How the values were obtained:
[1] = target: T1, Cholecystokinin receptor type A (Homo sapiens, UniProt P32238); test: Inhibition of human CCK1 receptor
T1 sequence (P32238 whole entry): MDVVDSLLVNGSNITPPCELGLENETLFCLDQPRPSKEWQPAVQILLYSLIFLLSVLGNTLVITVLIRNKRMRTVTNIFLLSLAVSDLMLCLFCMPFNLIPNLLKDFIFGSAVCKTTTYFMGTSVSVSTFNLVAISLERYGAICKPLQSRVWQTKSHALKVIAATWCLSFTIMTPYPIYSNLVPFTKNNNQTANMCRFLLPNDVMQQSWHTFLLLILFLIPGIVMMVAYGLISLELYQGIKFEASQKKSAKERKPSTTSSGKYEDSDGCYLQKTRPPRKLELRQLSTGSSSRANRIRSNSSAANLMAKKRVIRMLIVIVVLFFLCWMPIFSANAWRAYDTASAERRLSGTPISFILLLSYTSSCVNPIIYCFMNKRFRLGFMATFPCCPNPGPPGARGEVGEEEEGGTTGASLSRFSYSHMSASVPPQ

[2] = target: T2, Cholecystokinin receptor type A (Homo sapiens) (UniProt P32238); test: Agonist activity at human CCK1 receptor relative to cholecystokinin 8; format: functional
T2 sequence (whole entry): T1 sequence (P32238 whole entry)

[3] = target: T1, Cholecystokinin receptor type A; test: Agonist activity at human CCK1 receptor; format: functional
In short: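 Human CCK1 receptor agonism measured in a CCK_IP3 functional assay with NFAT read-out. Values are means of ≥3 experiments, with standard deviations <75% of the average.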

[4] = target: T3, Cholecystokinin receptor type A (Mus musculus, UniProt O08786); test: Agonist activity at mouse CCK1 receptor; format: functional
T3 sequence (O08786 whole entry): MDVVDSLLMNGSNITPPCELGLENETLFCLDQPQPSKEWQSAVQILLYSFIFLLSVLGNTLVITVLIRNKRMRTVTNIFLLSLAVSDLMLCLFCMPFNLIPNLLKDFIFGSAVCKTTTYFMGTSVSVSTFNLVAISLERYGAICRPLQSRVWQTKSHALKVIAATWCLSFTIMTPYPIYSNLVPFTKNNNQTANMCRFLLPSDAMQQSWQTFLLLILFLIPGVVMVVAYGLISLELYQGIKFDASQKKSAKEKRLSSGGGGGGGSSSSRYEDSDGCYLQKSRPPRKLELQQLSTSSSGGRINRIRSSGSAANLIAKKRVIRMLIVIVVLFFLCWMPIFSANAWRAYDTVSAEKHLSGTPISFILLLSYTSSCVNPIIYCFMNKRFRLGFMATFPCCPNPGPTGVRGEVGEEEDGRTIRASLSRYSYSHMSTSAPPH
In short: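 Mouse CCK1 receptor agonism measured in a CCK_IP3 functional assay in K1 cells. Values are means of ≥3 experiments, with standard deviations <75% of the average.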

[5] = target: T4, Cholecystokinin receptor type A (Mus musculus) (UniProt O08786); test: Agonist activity at mouse CCK1 receptor relative to cholecystokinin 8; format: functional
T4 sequence (whole entry): T3 sequence (O08786 whole entry)

[6] = tested on: Mus musculus; test: Suppression of 18 hrs overnight food intake in mouse at 3 mg/kg, po relative to control; format: functional
In short: (§1)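 Lean mice were dosed orally in 10% Tw80 in water. Overnight food intake was measured and expressed relative to vehicle-dosed mice.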

[7] = Cmax in mouse at 10 mg/kg, po; format: ADME, organism-based; design: dose 10 mg/kg, route oral; conditions: in vivo
[8] = Tmax in mouse at 1 mg/kg, iv and 10 mg/kg, po; format: ADME, organism-based; conditions: in vivo
[9] = Volume of distribution in mouse at 1 mg/kg, iv and 10 mg/kg, po; format: ADME, organism-based; conditions: in vivo
[10] = tested on: Mus musculus; test: Suppression of 18 hrs overnight food intake in mouse at 0.3 mg/kg, po relative to control; format: functional; in short: as §1
[11] = Half life in mouse at 1 mg/kg, iv and 10 mg/kg, po; format: ADME, organism-based; conditions: in vivo
[12] = tested on: Mus musculus; test: AUC in mouse at 10 mg/kg, po; format: ADME, organism-based, Plasma; design: dose 10 mg/kg, route oral; conditions: in vivo
[13] = tested on: Mus musculus; test: Oral bioavailability in mouse at 10 mg/kg; format: ADME, organism-based; conditions: in vivo
[14] = tested on: Mus musculus; test: Suppression of 48 hrs overnight food intake in wild type mouse at 3 mg/kg, po relative to control; format: functional
In short: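 Wild-type and CCK1R^-/- mice received an oral dose of 3 mpk. Food intake was measured at 18 h and 48 h and compared with vehicle.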

[15] = species: Mus musculus; test: Gastrointestinal toxicity in CCK1 receptor deficient mouse; format: organism-based; conditions: in vivo
[16] = species: Mus musculus; test: Gastrointestinal toxicity in wild type mouse; format: organism-based; conditions: in vivo

Compound	IC50 [1] [nM]	Activity [2] [%]	EC50 [3] [nM]	also measured
CCOc1cccc(-n2cc(C(=O)N3CCN(c4cc(C(=O)O)c5ccccc5c4)C[C@@H]3CNC(=O)NC)nc2-c2ccc(C)cc2)c1	0.08	74	0.13	
CCOc1cccc(-n2cc(C(=O)N3CCN(c4cnc5ccccc5c4)C[C@@H]3COCC(=O)O)nc2-c2ccc(C)cc2)c1	0.039	96	0.097	EC50 [4]: 0.5 nM; Activity [5]: 84%
CCOc1cccc(-n2cc(C(=O)N3CCN(c4cc(C(=O)O)c5ccccc5c4)C[C@H]3COCC(=O)O)nc2-c2ccc(C)cc2F)c1	0.041	106	0.034	
CCOc1cccc(-n2cc(C(=O)N3CCN(c4cc(C(=O)O)c5ccccc5c4)C[C@H]3C(=O)NC(C)C)nc2-c2ccc(C)cc2)c1	0.016	103	0.053	Activity [6]: 45%; Cmax [7]: 180 nM; Tmax [8]: 5.5 h; Vd [9]: 3.7 L/kg; Activity [10]: 19%; EC50 [4]: 0.11 nM; half-life [11]: 2.5 h; AUC [12]: 0.15 µM·h; F [13]: 11%; Activity [5]: 110%
CCOc1cccc(-n2cc(C(=O)N3CCN(c4cc(C(=O)O)c5ccccc5c4)CC3)nc2-c2ccc(C)cc2)c1				Activity [6]: 82%; Tmax [8]: 6.7 h; Activity [10]: 18%; AUC [12]: 0.39 µM·h; Activity [5]: 103%
CCOc1cccc(-n2cc(C(=O)N3CCN(c4cc(C(=O)O)c5ccccc5c4)C[C@H]3CNC(C)=O)nc2-c2ccc(C)cc2F)c1	0.058	70	0.033	Activity [6]: 18%; EC50 [4]: 0.13 nM; Activity [5]: 77%
CCOc1cccc(-n2cc(C(=O)N3CCN(c4cc(C(=O)O)c5ccccc5c4)C[C@@H]3CNC(C)=O)nc2-c2ccc(C)cc2)c1	0.08	67	0.04	
CCOc1cccc(-n2cc(C(=O)N3CCN(c4cc(C(=O)O)c5ccccc5c4)C[C@H]3CNC(=O)NC)nc2-c2ccc(C)cc2F)c1	0.097	90	0.074	
CCOc1cccc(-n2cc(C(=O)N3CCN(c4cc(C(=O)O)c5ccccc5c4)CC3)nc2-c2ccc(C)cc2F)c1	0.04		0.055	Activity [6]: 86%; Tmax [8]: 0.6 h; Activity [10]: 13%; AUC [12]: 0.61 µM·h; Activity [5]: 56%
CCOc1cccc(-n2cc(C(=O)N3CCN(c4cnc5ccccc5c4)C[C@H]3CNC(C)=O)nc2-c2ccc(C)cc2)c1	0.39	104	0.097	
CCOc1cccc(-n2cc(C(=O)N3CCN(c4cnc5ccccc5c4)C[C@H]3CNS(C)(=O)=O)nc2-c2ccc(C)cc2)c1	0.73	117	0.46	
CCOc1cccc(-n2cc(C(=O)N3CCN(c4cnc5ccccc5c4)C[C@H]3COC(C)=O)nc2-c2ccc(C)cc2)c1	0.47	118	0.77	
CCOc1cccc(-n2cc(C(=O)N3CCN(c4cc(C(=O)O)c5ccccc5c4)C[C@@H]3C(=O)NC(C)C)nc2-c2ccc(C)cc2)c1	0.11	94	0.082	
CCOc1cccc(-n2cc(C(=O)N3CCN(c4cnc5ccccc5c4)C[C@H]3C(=O)NC(C)C)nc2-c2ccc(C)cc2)c1	0.24	102	0.14	
CCOc1cccc(-n2cc(C(=O)N3CCN(c4cnc5ccccc5c4)C[C@H]3COCC(=O)O)nc2-c2ccc(C)cc2)c1	0.052	93	0.065	
CCOc1cccc(-n2cc(C(=O)N3CCN(c4cnc5ccccc5c4)C[C@@H]3COC(C)=O)nc2-c2ccc(C)cc2)c1	0.24	104	0.25	

Continued by falling IC50 [1], values first:

IC50 [1] [nM]	Activity [2] [%]	EC50 [3] [nM]	Compound	also measured
0.56	70	0.16	CCOc1cccc(-n2cc(C(=O)N3CCN(c4cnc5ccccc5c4)C[C@@H]3CNC(=O)NC)nc2-c2ccc(C)cc2)c1	
0.43	100	0.21	CCOc1cccc(-n2cc(C(=O)N3CCN(c4cnc5ccccc5c4)C[C@@H]3CNS(C)(=O)=O)nc2-c2ccc(C)cc2)c1	
0.25	91	0.1	CCOc1cccc(-n2cc(C(=O)N3CCN(c4cnc5ccccc5c4)C[C@@H]3CNC(C)=O)nc2-c2ccc(C)cc2)c1	
0.21	87	0.18	CCOc1cccc(-n2cc(C(=O)N3CCN(c4cnc5ccccc5c4)C[C@@H]3C(=O)NC(C)C)nc2-c2ccc(C)cc2)c1	
0.14	85	0.097	CCOc1cccc(-n2cc(C(=O)N3CCN(c4cc(C(=O)O)c5ccccc5c4)C[C@@H]3COCC(=O)O)nc2-c2ccc(C)cc2)c1	
0.12	72	0.095	CCOc1cccc(-n2cc(C(=O)N3CCN(c4cc(C(=O)O)c5ccccc5c4)C[C@@H]3CNS(C)(=O)=O)nc2-c2ccc(C)cc2)c1	
0.067	97	0.1	CCOc1cccc(-n2cc(C(=O)N3CCN(c4cc(C(=O)O)c5ccccc5c4)C[C@H]3CNS(C)(=O)=O)nc2-c2ccc(C)cc2F)c1	
0.018	82	0.089	CCOc1cccc(-n2cc(C(=O)N3CCN(c4cnc5ccccc5c4)C[C@H]3C(=O)NCC(=O)O)nc2-c2ccc(C)cc2)c1	EC50 [4]: 0.11 nM; Activity [5]: 99%
0.01	94	0.071	CCOc1cccc(-n2cc(C(=O)N3CCN(c4cc(C(=O)O)c5ccccc5c4)C[C@H]3C(=O)NC(C)C)nc2-c2ccc(C)cc2F)c1	Activity [6]: 92%; Activity [14]: 85%; Cmax [7]: 180 nM; Tmax [8]: 8 h; Vd [9]: 0.42 L/kg; Activity [10]: 32%; Activity [15]: Non-toxic; EC50 [4]: 0.034 nM; half-life [11]: 2.3 h; AUC [12]: 0.1 µM·h; F [13]: 4%; Activity [16]: Toxic; Activity [5]: 94%

— ChEMBL document CHEMBL1157349, “2-Substituted piperazine-derived imidazole carboxamides as potent and selective CCK1R agonists for the treatment of obesity” (Bioorg Med Chem Lett, 2008)
